The nature of data set [1]: Half life in pH 7.3 phosphate buffered saline by HPLC analysis. Type of data set: physicochemical. Put shortly:
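Prodrug from 50 mM DMSO-d6 stock diluted to 1.9 mM with water/DMSO-d6. Reaction started by adding phosphate buffer (50 mM stock, pH 7.3). Products followed by analytical RP18 HPLC with TBAA or TEAA buffer/acetonitrile gradient.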

Data set [2] is described as follows: Prodrug conversion in pH 7.3 phosphate buffered saline assessed as pig liver esterase-mediated d4TTP formation by HPLC analysis. Type of data set: ADME, Sus scrofa. Particulars: in vitro. The gist of the method: (§1)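 Prodrug diluted from 50 mM DMSO stock through a 6.0 mM intermediate into DMSO/50 mM PBS pH 7.3. Started with pig liver esterase (3 mg/mL solution in PBS) and shaken at 37 °C, 800 rpm. Aliquots quenched in MeOH at intervals, filtered, stored in liquid nitrogen and analysed by RP18 HPLC.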

The nature of data set [3]: Half life in human CEM/0 cell extracts by HPLC analysis. The class given is ADME, CCRF-CEM. The gist of the method: (§2)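 Cell extract prepared from CEM cells grown in RPMI-1640-based medium to ~3·10^6 cells/mL. Cells washed twice in cold PBS, resuspended at 10^8 cells/mL, sonicated, cleared at 10,000 rpm and stored at -80 °C. Prodrug at 6.0 mM hydrolysis solution in DMSO-d6 mixed with water and extract at 37 °C over time. Samples iced, sonicated and centrifuged; supernatant analysed by RP18 HPLC. t1/2 calculated as for chemical hydrolysis.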

Data set [4] can be described thus: Prodrug conversion in human CEM/0 cell extracts assessed as gamma-(C6-ACB)-d4TTP formation by HPLC analysis. The class given is ADME. Conditions: ccrf-cem. Put shortly:
as §2

The nature of data set [5]: Cytotoxicity against human CEM cells assessed as reduction in cell proliferation. Type of data set: cell-based. Conditions: CEM cells (CCRF-CEM). Put shortly:
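CC50 is the compound concentration inhibiting CEM CD4+ T-cell proliferation by 50%. Mean ± SD of n=2-3 independent experiments.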

Data set [6] can be described thus: Selectivity index, ratio of CC50 for human CEM cells to EC50 for HIV1 HE infected in human CEM/0 cells. Conditions: CEM cells (CC50) and HIV1 HE infected CEM/0 cells (EC50).
In data set [7] the test system is Human immunodeficiency virus 1. In words: Antiviral activity against HIV1 HE infected in human CEM/0 cells assessed as inhibition of virus-induced giant cell formation measured after 4 to 5 days by microscopic analysis. Particulars: Human immunodeficiency virus 1, HE, CCRF-CEM.
Data set [8] deals with Human immunodeficiency virus 2. In words: Antiviral activity against HIV2 ROD infected in human CEM/0 cells assessed as inhibition of virus-induced giant cell formation measured after 4 to 5 days by microscopic analysis. Particulars: Human immunodeficiency virus 2, ISOLATE ROD, CCRF-CEM.
Data set [9] relates to Human immunodeficiency virus 2. In words: Antiviral activity against HIV2 ROD infected in thymidine kinase-deficient human CEM cells assessed as inhibition of virus-induced giant cell formation measured after 4 to 5 days by microscopic analysis. Particulars: Human immunodeficiency virus 2, ISOLATE ROD, CCRF-CEM.
Data set [10] can be described thus: Cytotoxicity against mouse eEND.2 cells assessed as reduction in cell viability by WST-1 assay. The class given is cell-based. Particulars: read-out: LD50 (the source's name). A general note: Tetrazolium assays rely on reduction of a dye to a coloured formazan, in cell work by metabolically active cells.
Data set [11] is described as follows: Half life in pH 7.3 phosphate buffered saline in presence of pig liver esterase by HPLC analysis. The class given is ADME, Sus scrofa. Put shortly: as §1
Data set [12] can be described thus: Prodrug conversion in pH 7.3 phosphate buffered saline assessed as pig liver esterase-mediated gamma-(C16-ACB)-d4TTP formation by HPLC analysis. The class given is ADME, Sus scrofa. Particulars: in vitro. The gist of the method:
as §1

Data set [13] can be described thus: Prodrug conversion in pH 7.3 phosphate buffered saline assessed as pig liver esterase-mediated d4TMP formation by HPLC analysis. Type of data set: ADME, Sus scrofa. Conditions: in vitro. Put shortly:
as §1

Data set [14] is described as follows: Prodrug conversion in human CEM/0 cell extracts assessed as gamma-(C16-ACB)-d4TTP formation by HPLC analysis. The class given is ADME. Conditions: ccrf-cem. The gist of the method: as §2
Data set [15] can be described thus: Prodrug conversion in human CEM/0 cell extracts assessed as d4TDP formation by HPLC analysis. Type of data set: ADME. Particulars: ccrf-cem. Put shortly: as §2
Data set [16] can be described thus: Prodrug conversion in human CEM/0 cell extracts assessed as d4TTP formation by HPLC analysis. The class given is ADME. Particulars: ccrf-cem. The gist of the method:
as §2

Data set [17] can be described thus: Prodrug conversion in human CEM/0 cell extracts assessed as d4TMP formation by HPLC analysis. Conditions: ccrf-cem. Type of data set: ADME. Put shortly: as §2

`CCCCCCCCCCCC(=O)Oc1ccc(COP(=O)(OCc2ccc(OC(=O)OCCCCCC)cc2)OP(=O)(O)OP(=O)(O)OC[C@@H]2C=C[C@H](n3cc(C)c(=O)[nH]c3=O)O2)cc1.N.N` (stereo partly drawn): the figures for the half-life in [1] and in data set [3] were 95 h and 2.5 h, respectively. Also, the Drug metabolism result in [2] and in data set [4] was “Metabolite_Detected” throughout. The CC50 in [5] was 41 µM. For the same molecule, the selectivity ratio in [6] came to 137. The values for the EC50 in data set [7], in data set [8] and in data set [9] were 0.3 µM, 0.07 µM and 0.21 µM, respectively.
Regarding `OCc1ccc(O)cc1` [PARAHYDROXYBENZYL ALCOHOL], the CC50 in data set [10] stood at 50000 µM.
In the case of `CCCCCCCCCCCCOC(=O)Oc1ccc(COP(=O)(OCc2ccc(OC(=O)OCC)cc2)OP(=O)(O)OP(=O)(O)OC[C@@H]2C=C[C@H](n3cc(C)c(=O)[nH]c3=O)O2)cc1.N.N` (stereo partly drawn), the figures for the half-life in data set [1], in data set [11] and in data set [3] were 84 h, 0.51 h and 0.94 h, respectively. Moreover, the Drug metabolism result in [2] was “Metabolite_Detected”. In data set [5], the CC50 came out at 64 µM. The selectivity ratio in data set [6] is 112. Moreover, the figures for the concentration giving a half-maximal response (EC50) in [7], in [8] and in [9] were 0.57 µM, 0.24 µM and 1.75 µM, respectively.
As to `CCCCCCCCCCCCOC(=O)Oc1ccc(COP(=O)(OCc2ccc(OC(=O)CCCC)cc2)OP(=O)(O)OP(=O)(O)OC[C@@H]2C=C[C@H](n3cc(C)c(=O)[nH]c3=O)O2)cc1.N.N` (stereo partly drawn), the results for the half-life in data set [1], in data set [11] and in data set [3] were 87 h, 0.17 h and 1.2 h, respectively. Besides, the Drug metabolism result in data set [2] was “Metabolite_Detected”. Moreover, the CC50 in data set [5] stood at 27 µM. The selectivity ratio in data set [6] worked out at 675. The concentration giving a half-maximal response (EC50) in data set [7] worked out at 0.04 µM; in data set [8], 0.017 µM; in [9], 0.073 µM.
Consider `CCCCCCCCCCCCCCCCOC(=O)Oc1ccc(COP(=O)(OCc2ccc(OC(=O)CCCC)cc2)OP(=O)(O)OP(=O)(O)OC[C@@H]2C=C[C@H](n3cc(C)c(=O)[nH]c3=O)O2)cc1.N.N` (stereo partly drawn), for which the results for the half-life in data set [1], in data set [11] and in data set [3] were 74 h, 1.6 h and 3.7 h, respectively. Moreover, the Drug metabolism entry in [2] is on record as “Metabolite_Detected”. In data set [5], the CC50 was found to be 21 µM. Moreover, the selectivity ratio in [6] was 656. In [9], the EC50 is 0.12 µM.
`CCCCCCCCCCCCCCCCOC(=O)Oc1ccc(COP(=O)(OCc2ccc(OC(=O)CC)cc2)OP(=O)(O)OP(=O)(O)OC[C@@H]2C=C[C@H](n3cc(C)c(=O)[nH]c3=O)O2)cc1.N.N` (stereo partly drawn): the results for the half-life in data set [1], in [11] and in [3] were 83 h, 4.7 h and 1.9 h, respectively. Moreover, the Drug metabolism result in [12] was “Metabolite_Detected”; in [2], “Metabolite_Detected”; in data set [13], “Metabolite_Notdetected”; in data set [14] it was “Metabolite_Detected”; in data set [15], “Metabolite_Detected”; in data set [16], “Metabolite_Notdetected”. The Drug metabolism result in data set [17] is recorded as “Metabolite_Detected”. Moreover, the CC50 in data set [5] is 34 µM. Besides, the selectivity ratio in data set [6] worked out at 1260. The EC50 in data set [9] is 0.11 µM.

The half-life is the time needed for the level to fall by half in the phase considered. As a reminder, the EC50 is the concentration at which the effect is half-maximal.

These data come from ChEMBL document CHEMBL4613272, “Anti-HIV-Active Nucleoside Triphosphate Prodrugs” (J Med Chem, 2020).
